High-throughput results: PubChem BioAssay, Johns Hopkins Ion Channel Center
KCNK3 block: human KCNK3 channel inhibition, primary screen; CHO-KCNK3 thallium flux, FluxOR fluorescence; hits give low values; AID 602410; B-score at 10 µM; 0.84% of 340,000 active; O14649;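 active means B-score under library mean minus 4 SD, starting fluorescence ratio at most library mean plus 5 SD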;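 further: more negative B-score means stronger inhibition of thallium flux through KCNK3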
hERG protect: compounds protecting human hERG from proarrhythmic drug block | 0.51% of 310,000 active | activation (rescue from dofetilide block), less the hit threshold, % at 10 µM | Q12809 | AID 1511 | CHO-hERG, FluxOR thallium flux, dofetilide IC70 present;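 active means activation above the mean of controls blocked by dofetilide plus 5 SD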;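 further: thallium influx through hERG after potassium depolarization seen as dye fluorescence rise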
KCNK9 block: inhibitors of human KCNK9 two-pore domain potassium channel. Q9NPC2. B-score at 10 µM. AID 488922. HEK293 KCNK9, FluxOR thallium flux fluorescence; hits give low values. 1.2% of 310,000 active;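 active means ratio B-score over 3 SD below the library mean, with starting fluorescence within 5 SD of its mean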;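 further: negative B-score means less thallium flux so channel inhibition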
KCNQ1 block: inhibitors of human KCNQ1 potassium channel; P51787; CHO-K1 KCNQ1, FluxOR thallium flux fluorescence; hits give high values; B-score at 10 µM; 1.3% of 310,000 active;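 active means compounds whose thallium flux B-score, printed positive for inhibition, exceeds three library SD while starting fluorescence stays within three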;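 further: channel opened by potassium depolarization with thallium stimulus after 20 min compound exposure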
KCNQ1 act: potentiators or activators of human KCNQ1 potassium channel | P51787 | CHO-K1 KCNQ1, thallium flux FluxOR fluorescence; hits give high values | B-score at 10 µM | 0.35% of 310,000 active | AID 2648;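 active means fluorescence ratio B-score, a plate-corrected score, at least three library SD, with initial intensity B-score within 5 SD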
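Material: CHO-K1 cells stably expressing KCNQ1. Medium: assay buffer for compound exposure, DMSO matched across wells. Reagent: K+/Tl+ depolarizing stimulus. Compound dosing: single-concentration screen. Times: 37 °C overnight plating, 90-min dark dye load, 20-min compound pretreatment. Technique: FluxOR Tl+ flux fluorescence.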
Kir21 inh: blocks the mouse Kir2.1 inward-rectifier potassium channel; P35561; HEK293-Kir2.1, FluxOR thallium flux fluorescence; hits give low values; B-score at 10 µM; 0.85% of 310,000 active; AID 1672;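 active means fluorescence ratio B-score at or below minus 3 SD of library scores, with starting-brightness B-score within 2 SD, cut at about -4.2 in these data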;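 further: channel flux triggered by added potassium and thallium sulfate stimulus; B-score of peak minus minimum fluorescence over baseline after thallium stimulus; more negative B-score means stronger Kir2.1 block with less thallium influx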
Hits are given with their value; n = inactive; x = not tested or not shown. In the library only some 3.8% were active in any assay of this set; here they are far more common.

SMILES | KCNK3 block | hERG protect | KCNK9 block | KCNQ1 block | KCNQ1 act | Kir21 inh
O=C(O)Cc1cn(Cc2cccc(Cl)c2)c2ccccc12 | n | n | n | n | n | n
COc1ccc(/C=N/NC(=O)c2c(C)nc3ccccn23)cc1[N+](=O)[O-] | n | n | n | n | n | n
OCCC1CN(Cc2cccc3nonc23)CCN1Cc1ccsc1 (stereo not drawn) | n | n | n | n | n | n
COc1ccc(-c2nn(-c3ccccc3)cc2C(=O)OCC(=O)c2ccc(C)c([N+](=O)[O-])c2)cc1 | n | n | n | 8 | n | n
O=C(NC(Cc1ccccc1)C(=O)O)/C(=C/c1ccc(Br)cc1)NC(=O)c1ccc(Br)o1 (stereo not drawn) | n | n | n | n | n | n
CC(=O)N1CCN(S(=O)(=O)c2ccc3c(c2)CCC(=O)N3)CC1 | n | x | x | x | x | x
O=[N+]([O-])c1ccccc1-c1nc(-c2ccc(Br)o2)no1 | n | n | n | n | n | n
CCOc1cc(/C=C2\C(=N)N3N=C(S(C)(=O)=O)SC3=NC2=O)ccc1OCCOc1cccc(OC)c1 | n | n | n | n | n | n
Cc1cccc(NC(=O)CN2C(=O)NC3(CCCC3)C2=O)n1 | n | n | n | n | n | n
Cc1ccccc1C(=O)NC1CCN(CC(=O)Nc2ccc(Br)cc2)CC1 | n | n | n | n | n | n
COc1ccc(Cn2c(C(C)C)nc3sc4ccccc4c(=O)c3c2=O)cc1 | n | n | n | n | n | n
OC(CNCCc1ccc(Cl)cc1)COc1cc(Cl)ccc1Cl (stereo not drawn) | n | n | n | 9 | n | -14
CC(C(=O)NCCCc1ccccc1)n1cccc1C(=O)c1ccccc1 (stereo not drawn) | n | n | n | n | n | -6.43
CCOC(=O)c1c(-c2ccco2)csc1NC(=O)COC(=O)c1cnc(C)cn1 | n | n | n | n | n | n
COc1cc(OC)cc(-c2nc3ccccc3c(=O)n2OC(=O)c2ccc(C)c(C)c2)c1 | n | n | n | 7 | n | n
Clc1ccc(-c2csc(N3CCc4ccccc4C3)n2)cc1 | n | n | n | n | 10 | n
Cc1ccc2nc(C(=O)N3CCc4c([nH]c5ccccc45)C3c3ccccn3)cn2c1 (stereo not drawn) | n | n | n | n | n | n
Cc1ccc(C(C[N+](=O)[O-])c2c(-c3ccccc3O)[nH][nH]c2=O)cc1 (stereo not drawn) | n | n | n | n | n | -9.5
CC(c1ccon1)N(C)C(=O)CCc1nnc(C2(c3ccc(Cl)cc3)CCC2)o1 (stereo not drawn) | n | n | n | n | n | -4.86
Cc1c[n+]([O-])cc(C)c1[N+](=O)[O-] | n | x | x | x | x | x
CC1CCC(C(C)C)C2=C1C(C#N)(C#N)C(C#N)(C#N)C(c1ccccc1)N2 (stereo not drawn) | n | n | n | 7 | n | n
Cc1nn(-c2ccccc2)c(C)c1NC(=O)COC(=O)c1cc([N+](=O)[O-])ccc1NCCO | n | n | n | n | n | n
O=C(N/N=C/c1ccc([N+](=O)[O-])o1)c1cn(-c2ccccc2)nc1-c1ccccc1 | n | n | n | n | n | n
Fc1ccc(-c2csc3ncnc(N4CCc5ccccc5C4)c23)cc1 | n | n | -7.07 | 6 | n | n
COC(=O)c1ccc(/C=C/c2ccc3cccc(OC)c3n2)cc1 | n | 44 | n | n | n | n
SMILES | KCNK3 block | hERG protect | KCNK9 block | KCNQ1 block | KCNQ1 act | Kir21 inh
CCn1c(SCCN2CCOCC2)nc2c1c(=O)n(C)c(=O)n2C | n | n | n | n | n | n
Cc1cc(/C=N/n2cnnc2)c(C)n1-c1ccc(Cl)cc1Cl | n | n | n | n | 10 | n
O=C(Cc1ccc(O)cc1)N/N=C/c1cccnc1 | n | n | n | n | n | n
CCC(C)c1ccccc1NC(=O)CN1CCN(C/C=C/c2ccccc2)CC1 (stereo not drawn) | n | n | n | n | n | -4.5
CCC(Oc1ccccc1)C(=O)Nc1ccc(-c2nnc(-c3ccco3)o2)cc1 (stereo not drawn) | n | n | -7.3 | n | n | n
CC[n+]1ccc2cc(OC)c(OC)cc2c1Cc1ccc(OC)c(OC)c1 | n | n | n | n | n | n
OC(CNCCC(c1ccccc1)c1ccccc1)COc1ccccc1 (stereo not drawn) | n | n | n | n | n | -6.5
COc1ccccc1NS(=O)(=O)c1ccc(OC)c(OC)c1 | n | n | n | n | n | n
CCCc1nc(SCC(=O)Nc2cc(Cl)ccc2OC)c2c(=O)n(C)c(=O)n(C)c2n1 | x | n | n | n | 14 | n
Cc1ccccc1N(CC(=O)NC1CCCCC1)C(=O)CNC(=O)c1cccs1 | n | n | n | n | n | n
O=C(O)C1CCN(S(=O)(=O)c2ccc(N3CCCC3C(=O)O)c([N+](=O)[O-])c2)CC1 (stereo not drawn) | n | n | n | n | n | n
